The source made the active and inactive calls. The rule behind the calls is not given here.
How the values were obtained:
CAL-62 [1] = test: Inhibition of clonogenicity in human CAL-62 cells incubated for 48 hrs under hypoxia condition by crystal violet staining based assay; format: functional, cell-based; conditions: CAL-62, 48 h
Method in brief: (§1)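 Dose range 1–50 μM for 48 h under CoCl2 (200 μM) hypoxia. 500 surviving cells replated and grown about 7 days (CAL-62) or 10 days (MDA-MB-231). Crystal violet colony counts used to derive IC50/EC50. Three independent experiments.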

MDA-MB-231 [2] = test: Inhibition of cell migration in human MDA-MB-231 cells at 50 uM incubated for 48 hrs by scratch assay; format: functional
Method in brief: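 Confluent MDA-MB-231 monolayer shifted to serum-depleted medium and scratched with a pipette tip. Treated with 50 μM compound for 48 h, DMSO as control. Migration imaged by phase contrast at two time points and quantified. Mean ± SEM of three independent experiments.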

[3] = biological target: T1, NAD-dependent protein deacetylase sirtuin-3, mitochondrial (Homo sapiens) (UniProt Q9NTG7); test: Activation of human SIRT3 overexpressing in human CAL-62 cells assessed as increase in acK68-MnSOD deacetylation level at 50 uM incubated for 4 hrs by Western blot analysis assay; format: cell-based; conditions: filed as activator
T1 sequence (whole entry): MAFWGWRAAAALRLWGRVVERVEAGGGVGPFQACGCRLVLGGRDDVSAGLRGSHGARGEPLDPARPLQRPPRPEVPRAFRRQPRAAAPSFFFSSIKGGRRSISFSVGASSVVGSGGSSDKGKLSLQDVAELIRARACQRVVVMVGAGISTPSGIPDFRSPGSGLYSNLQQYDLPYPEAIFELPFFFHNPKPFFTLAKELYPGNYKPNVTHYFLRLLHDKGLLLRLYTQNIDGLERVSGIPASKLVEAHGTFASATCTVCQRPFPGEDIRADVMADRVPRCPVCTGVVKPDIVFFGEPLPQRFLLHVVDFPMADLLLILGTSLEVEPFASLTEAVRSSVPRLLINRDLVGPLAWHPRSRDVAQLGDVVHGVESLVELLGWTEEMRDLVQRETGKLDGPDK
Method in brief: (§2)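 CAL-62 or MDA-MB-231 cells treated 4 h at 50 μM. Lysed in Tris/NaCl/EDTA/Triton buffer with protease and phosphatase inhibitors. 15 or 50 μg protein resolved by SDS-PAGE, immunoblotted for acK68- or acK122-MnSOD and total MnSOD, ECL detection. Densitometric acetyl/total ratio. SIRT3 inhibitor 3-TYP (1 μM) used as control.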

MDA-MB-231 [4] = test: Downregulation of CA-IX expression in human MDA-MB-231 cells at 50 uM incubated for 48 hrs under hypoxia condition by Western blot analysis; format: functional, cell-based
Method in brief: (§3)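 CAL-62 or MDA-MB-231 cells made hypoxic with 200 μM CoCl2 for 24 h, then treated with 50 μM compound for 48 h with CoCl2 retained. Lysates (15 or 50 μg protein) immunoblotted for HIF-1α, EPAS-1 or CA-IX with ACTB, ECL detection. 3-TYP (1 μM) as control.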

MDA-MB-231 [5] = test: Induction of cell death in human MDA-MB-231 cells incubated for 48 hrs under hypoxia condition by trypan blue exclusion assay; format: functional, cell-based; conditions: MDA-MB-231, 48 h
Method in brief: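 MDA-MB-231 cells treated at 1–50 μM for 48 h under 200 μM CoCl2 hypoxia. Dead cells scored by trypan blue on a hemocytometer, EC50 derived. Three independent experiments.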

[6] = biological target: T1, NAD-dependent protein deacetylase sirtuin-3, mitochondrial (Homo sapiens); test: Activation of human SIRT3 overexpressing in human CAL-62 cells assessed as increase in acK122-MnSOD deacetylation level at 50 uM incubated for 4 hrs by Western blot analysis assay; format: cell-based; conditions: filed as activator; method in brief: as §2
[7] = biological target: T1, NAD-dependent protein deacetylase sirtuin-3, mitochondrial (Homo sapiens); test: Activation of human SIRT3 overexpressing in human MDA-MB-231 cells assessed as increase in acK68-MnSOD deacetylation level at 50 uM incubated for 4 hrs by Western blot analysis assay; format: cell-based; conditions: filed as activator; method in brief: as §2
CAL-62 [8] = test: Downregulation of CA-IX expression in human CAL-62 cells at 50 uM incubated for 48 hrs under hypoxia condition by Western blot analysis; format: functional, cell-based; method in brief: as §3
MDA-MB-231 [9] = test: Inhibition of clonogenicity in human MDA-MB-231 cells incubated for 48 hrs under hypoxia condition by crystal violet staining based assay; format: functional, cell-based; conditions: MDA-MB-231, 48 h; method in brief: as §1
MDA-MB-231 [10] = test: Downregulation of ZEB1 gene expression in human MDA-MB-231 cells at 50 uM incubated for 48 hrs by qRT-PCR analysis; format: functional, cell-based
Method in brief: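 MDA-MB-231 cells treated with 50 μM compound for 48 h under normoxia, DMSO vehicle control. qRT-PCR quantified by the 2(−ΔCt) method as fold of control, mean ± SEM. Three independent experiments.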

[11] = biological target: T1, NAD-dependent protein deacetylase sirtuin-3, mitochondrial (Homo sapiens); test: Activation of human SIRT3 overexpressing in human MDA-MB-231 cells assessed as increase in acK122-MnSOD deacetylation level at 10 uM incubated for 4 hrs by Western blot analysis assay; format: cell-based; conditions: filed as activator
Method in brief: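 MDA-MB-231 cells treated 4 h at 10 μM, lysed, and immunoblotted for acK122-MnSOD and total MnSOD. Densitometric ratio.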

CAL-62 [12] = test: Inhibition of clonogenicity in human CAL-62 cells at 50 uM incubated for 24 to 48 hrs under hypoxia condition by crystal violet staining based assay; format: functional; conditions: time 24-48 hrs
Method in brief: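 CAL-62 cells at 80–90% confluence treated with 50 μM compound for 24 or 48 h, in normoxia or with 200 μM CoCl2 (hypoxia). 500 cells replated per 100 mm dish and grown about 7 days. Colonies fixed in 4% formaldehyde, stained with 0.5% crystal violet, and counted.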

HaCaT = test: Cytotoxicity against human HaCaT cells assessed as reduction in cell viability at 5 to 25 uM incubated for 24 to 48 hrs by trypan blue exclusion assay; format: toxicity, cell-based; conditions: dose lower 5 µM, time lower 24 hrs, dose upper 25 µM, time upper 48 hrs
Method in brief: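 HaCaT keratinocytes in DMEM with 10% FBS, treated at 5, 10 and 25 μM for 24 and 48 h. Viability and death scored by trypan blue hemocytometer counting. Three independent experiments.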

IC50 (CAL-62 [1]) [µM]	Activity [3]	Activity [6]	Activity [7]	IC50 (MDA-MB-231 [9]) [µM]	Activity [11]	SMILES	inhibition at 50 µM (MDA-MB-231 [2]) [%]	Activity (MDA-MB-231 [4])	EC50 (MDA-MB-231 [5]) [µM]	Activity (CAL-62 [8])	Activity (MDA-MB-231 [10])	inhibition at 50 µM (CAL-62 [12]) [%]	Activity (HaCaT)
5.43	Active	Active	Active	3.19	Active	CCOC(=O)C1=CN(C(=O)c2cc(OC)cc(OC)c2)C=C(C(=O)OCC)C1c1ccccc1	> 75	Active	10.7	Active	Active	68	–
–	–	–	–	–	–	CCOC(=O)C1=CN(C(=O)c2ccc(OC)c(OC)c2)C=C(C(=O)OCC)C1c1ccccc1	–	–	–	–	–	–	Non-Toxic
